According to ChEMBL document CHEMBL4808167, “Design, Synthesis, and Evaluation of Small Molecule Gαq/11 Protein Inhibitors for the Treatment of Uveal Melanoma” (J Med Chem, 2021):

Experiments:
[1] = molecular target: GNAQ/GNA11 (Homo sapiens) (UniProt P50148+P29992); test: Inhibition of Galphaq/11 (unknown origin) expressed in CHO cells coexpressing M1 receptor assessed as reduction in carbachol-induced IP1 accumulation at 10 uM preincubated for 1 hr followed by carbachol stimulation and measured after 1 hr by HTRF assay relative to control; assay type: cell-based; details: time 2.0 hrs
[2] = Antiproliferative activity against human 92.1 cells assessed as inhibition of cell growth after 72 hrs by CCK8 assay; assay type: functional, cell-based; details: Homo sapiens, 921, 72 h
Summary of the method: (§1)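 92.1 or MP41 cells in RPMI-1640 with 10% FBS were seeded at 3 × 10³ cells/well. Exposed to serial concentrations for 72 h at 37 °C, 5% CO₂. CCK-8 added for 1−4 h, absorbance read at 450 nm. IC₅₀ from concentration−response curve fit, mean ± SD.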

[3] = Antiproliferative activity against human MP41 cells assessed as inhibition of cell growth after 72 hrs by CCK8 assay; assay type: functional, cell-based; details: MP41, 72 h; summary of the method: as §1

Row | inhibition [1] | Structure (SMILES) | IC50 [2] | IC50 [3]
1 | 9.5% | CC(C)[C@@H]1c2nc(-c3ccccc3)cn2CCN1C(=O)[C@@H](N)CO | > 100 µM | > 100 µM
2 | 22.9% | N[C@@H](CS)C(=O)N1CCn2cc(-c3ccccc3)nc2[C@@H]1Cc1ccccc1 | 45.2 µM | 19.8 µM
3 | 10.7% | C[C@@H](O)[C@H](N)C(=O)N1CCn2cc(-c3ccccc3)nc2[C@@H]1CC1CCCCC1 | > 100 µM | > 100 µM
4 | 30.5% | CN[C@@H](CS)C(=O)N1CCn2cc(-c3ccccc3)nc2[C@H]1C(C)C | > 100 µM | > 100 µM
5 | 48.4% | CC(C)[C@@H]1c2nc(-c3ccccc3)cn2CCN1C(=O)[C@@H](N)CS | 62.7 µM | > 100 µM
6 | 25.6% | C[C@@H](CS)C(=O)N1CCn2cc(-c3ccccc3)nc2[C@@H]1CC1CCCCC1 | 33.1 µM | > 100 µM
7 | 14.2% | O=C([C@@H]1CCCN1)N1CCn2cc(-c3ccccc3)nc2[C@@H]1CC1CCCCC1 | 27.4 µM | 63.4 µM
8 | 7.4% | N[C@@H](Cc1c[nH]c2ccccc12)C(=O)N1CCn2cc(-c3ccccc3)nc2[C@@H]1CC1CCCCC1 | 20.6 µM | 15.6 µM
9 | 29.3% | N[C@@H](CO)C(=O)N1CCn2cc(-c3ccccc3)nc2[C@@H]1CC1CCCCC1 | 78.4 µM | > 100 µM
10 | 13.2% | CN[C@@H](CS)C(=O)N1CCn2cc(-c3ccccc3)nc2[C@H]1CC(C)C | > 100 µM | 59.3 µM
11 | 19.8% | NC(=O)C[C@H](N)C(=O)N1CCn2cc(-c3ccccc3)nc2[C@@H]1CC1CCCCC1 | > 100 µM | > 100 µM
12 | 22.5% | C[C@H](O)C(=O)N1CCn2cc(-c3ccccc3)nc2[C@@H]1CC1CCCCC1 | > 100 µM | 56.3 µM
13 | 10.2% | N[C@@H](CC(=O)O)C(=O)N1CCn2cc(-c3ccccc3)nc2[C@@H]1CC1CCCCC1 | > 100 µM | > 100 µM
14 | 21.7% | CC(C)[C@H](N)C(=O)N1CCn2cc(-c3ccccc3)nc2[C@@H]1CC1CCCCC1 | 40.3 µM | 83 µM
15 | 19.8% | O=C(CCS)N1CCn2cc(-c3ccccc3)nc2[C@@H]1CC1CCCCC1 | 29.1 µM | > 100 µM
16 | 44.2% | CC(C)C(=O)N1CCn2cc(-c3ccccc3)nc2[C@@H]1CC1CCCCC1 | 42.3 µM | > 100 µM
17 | 6.6% | CC(C)[C@H]1c2nc(-c3ccccc3)cn2CCN1C(=O)[C@@H](N)Cc1ccc(O)cc1 | > 100 µM | > 100 µM
18 | 33.9% | CC(C)[C@H]1c2nc(-c3ccccc3)cn2CCN1C(=O)[C@@H](N)CS | 65.7 µM | > 100 µM
19 | 5.3% | CC(C)[C@H]1c2nc(-c3ccccc3)cn2CCN1C(=O)[C@@H](N)CCCCN | > 100 µM | > 100 µM
20 | 36.8% | NCCCC[C@H](N)C(=O)N1CCn2cc(-c3ccccc3)nc2[C@@H]1CC1CCCCC1 | > 100 µM | > 100 µM
21 | 21.9% | NCC(=O)N1CCn2cc(-c3ccccc3)nc2[C@@H]1CC1CCCCC1 | 19.3 µM | > 100 µM
22 | 18.5% | NC(=O)CC[C@H](N)C(=O)N1CCn2cc(-c3ccccc3)nc2[C@@H]1CC1CCCCC1 | 87.2 µM | > 100 µM
23 | 12.9% | CC[C@H](C)C(=O)N1CCn2cc(-c3ccccc3)nc2[C@@H]1C(C)C | > 100 µM | > 100 µM
24 | 0.96% | CC[C@@H](C)[C@H](N)C(=O)N1CCn2cc(-c3ccccc3)nc2[C@H]1C(C)C | > 100 µM | 97.2 µM
25 | 24.2% | CCN(CC)[C@@H](CS)C(=O)N1CCn2cc(-c3ccccc3)nc2[C@@H]1CC1CCCCC1 | > 100 µM | > 100 µM
26 | 15.9% | CC(C)C[C@H](N)C(=O)N1CCn2cc(-c3ccccc3)nc2[C@@H]1CC1CCCCC1 | 55.4 µM | 33.5 µM
27 | 24.7% | N[C@@H](Cc1c[nH]cn1)C(=O)N1CCn2cc(-c3ccccc3)nc2[C@@H]1CC1CCCCC1 | 91.9 µM | > 100 µM

Row | inhibition [1] | Structure (SMILES) | IC50 [2] | IC50 [3]
28 | 11.9% | CN(C)[C@@H](CS)C(=O)N1CCn2cc(-c3ccccc3)nc2[C@@H]1CC1CCCCC1 | > 100 µM | > 100 µM
29 | 50.4% | CC(C)C[C@@H]1c2nc(-c3ccccc3)cn2CCN1C(=O)[C@@H](N)CS | 64.1 µM | 47.7 µM
30 | 12.4% | CSCC[C@H](N)C(=O)N1CCn2cc(-c3ccccc3)nc2[C@@H]1CC1CCCCC1 | 42 µM | > 100 µM
31 | 30% | CN[C@@H](CS)C(=O)N1CCn2cc(-c3ccccc3)nc2[C@@H]1CC1CCCCC1 | 24 µM | 27.8 µM
32 | 6.5% | CC[C@@H](C)[C@H](N)C(=O)N1CCn2cc(-c3ccccc3)nc2[C@H]1CC(C)C | > 100 µM | > 100 µM
33 | 14.4% | CC(C)C(=O)N1CCn2cc(-c3ccccc3)nc2[C@H]1C(C)C | > 100 µM | > 100 µM
34 | 11.7% | CC(C)[C@@H]1c2nc(-c3ccccc3)cn2CCN1C(=O)[C@@H](N)CCCCN | > 100 µM | > 100 µM
35 | 11.8% | CC[C@H](C)C(=O)N1CCn2cc(-c3ccccc3)nc2[C@H]1C(C)C | > 100 µM | > 100 µM
36 | 1.1% | CC[C@H](C)C(=O)N1CCn2cc(-c3ccccc3)nc2[C@H]1CC(C)C | 84.4 µM | 85.8 µM
37 | 2.8% | CC(C)[C@H]1c2nc(-c3ccccc3)cn2CCN1C(=O)[C@@H](N)CO | > 100 µM | > 100 µM
38 | 16.2% | N[C@@H](CCC(=O)O)C(=O)N1CCn2cc(-c3ccccc3)nc2[C@@H]1CC1CCCCC1 | > 100 µM | > 100 µM
39 | 3.7% | CC(C)C[C@@H]1c2nc(-c3ccccc3)cn2CCN1C(=O)[C@@H](N)Cc1ccc(O)cc1 | > 100 µM | > 100 µM
40 | 21.2% | N[C@@H](Cc1ccccc1)C(=O)N1CCn2cc(-c3ccccc3)nc2[C@@H]1CC1CCCCC1 | 30.1 µM | 25.5 µM
41 | 47.1% | CC[C@H](C)C(=O)N1CCn2cc(-c3ccccc3)nc2[C@@H]1CC1CCCCC1 | 27.4 µM | 79 µM
42 | 11.5% | CN[C@@H](CS)C(=O)N1CCn2cc(-c3ccccc3)nc2[C@@H]1C(C)C | 45 µM | > 100 µM
43 | 1.3% | CC(C)C[C@@H]1c2nc(-c3ccccc3)cn2CCN1C(=O)[C@@H](N)CCCCN | > 100 µM | > 100 µM
44 | 4% | CC(C)C[C@@H]1c2nc(-c3ccccc3)cn2CCN1C(=O)[C@@H](N)CO | > 100 µM | > 100 µM
45 | 2.6% | CC(C)C[C@@H]1c2nc(-c3ccccc3)cn2CCN1C(=O)C(C)C | > 100 µM | > 100 µM
46 | 9.9% | CC(C)C(=O)N1CCn2cc(-c3ccccc3)nc2[C@@H]1C(C)C | > 100 µM | > 100 µM
47 | 18% | CC(C)[C@@H]1c2nc(-c3ccccc3)cn2CCN1C(=O)[C@@H](N)Cc1ccc(O)cc1 | > 100 µM | 97.6 µM
48 | 6% | C[C@@H]1c2nc(-c3ccccc3)cn2CCN1C(=O)[C@@H](N)CS | > 100 µM | > 100 µM
49 | 17.1% | C[C@H](N)C(=O)N1CCn2cc(-c3ccccc3)nc2[C@@H]1CC1CCCCC1 | 35.5 µM | 95.9 µM
50 | 25.3% | CC(C)C[C@H]1c2nc(-c3ccccc3)cn2CCN1C(=O)[C@@H](N)CS | 35.2 µM | 91.9 µM
51 | 24.4% | C[C@H]1c2nc(-c3ccccc3)cn2CCN1C(=O)[C@@H](N)CS | > 100 µM | > 100 µM
52 | 6.2% | N=C(N)NCCC[C@H](N)C(=O)N1CCn2cc(-c3ccccc3)nc2[C@@H]1CC1CCCCC1 | > 100 µM | > 100 µM
53 | 19.5% | N[C@@H](CS)C(=O)N1CCn2cc(-c3ccccc3)nc2[C@H]1Cc1ccccc1 | 25.8 µM | 20 µM
54 | 1.8% | CC[C@@H](C)[C@H](N)C(=O)N1CCn2cc(-c3ccccc3)nc2[C@@H]1C(C)C | > 100 µM | > 100 µM
